The source made the active and inactive calls. The calls are words filed in the database; no cut-off is given here.

For data set [1], the target named is 5-hydroxytryptamine receptor 1A (Homo sapiens) (UniProt P08908). The data set can be described thus: Displacement of [3H]8-OHDPAT from human recombinant 5-HT1A receptor expressed in HEK293 cells at 10^-5 M. The class given is cell-based. In a few lines:
(§1)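 Radioligand binding screen run at a single test concentration of 10^-5 M. Each target used its stated receptor source (human recombinant CHO or HEK-293 cells, endogenous cell lines, or rat tissue membranes) with the listed radioligand.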

The target of data set [2] is 5-hydroxytryptamine receptor 2C (Homo sapiens) (UniProt P28335). In words: Displacement of [3H][…] from human recombinant 5-HT2C receptor expressed in HEK293 cells at 10^-5 M. The class given is cell-based. In a few lines:
(§2)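 Radioligand displacement screen with the test agent at a single 10^-5 M concentration; receptor source and radioligand per target as tabulated (recombinant human cell lines or rat cerebral cortex/urinary bladder).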

In data set [3] the target is Substance-K receptor (Homo sapiens) (UniProt P21452). In words: Displacement of [125I]NKA from human recombinant NK2 receptor expressed in CHO cells at 10^-5 M. The class given is cell-based. An outline of the steps: as §1
Substance-K receptor (Homo sapiens), sequence (P21452 whole entry): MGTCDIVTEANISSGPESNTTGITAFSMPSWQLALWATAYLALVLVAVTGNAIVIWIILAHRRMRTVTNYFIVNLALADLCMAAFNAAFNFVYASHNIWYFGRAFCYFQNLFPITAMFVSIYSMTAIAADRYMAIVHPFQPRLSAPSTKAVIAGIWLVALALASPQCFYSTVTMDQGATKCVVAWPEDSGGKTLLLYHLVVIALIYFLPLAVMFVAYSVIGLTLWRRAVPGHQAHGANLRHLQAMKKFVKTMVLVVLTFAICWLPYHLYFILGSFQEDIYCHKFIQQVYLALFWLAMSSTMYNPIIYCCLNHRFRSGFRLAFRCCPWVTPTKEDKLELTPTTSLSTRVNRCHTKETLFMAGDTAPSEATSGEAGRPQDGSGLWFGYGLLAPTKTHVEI
Data set [4] deals with Melanocortin receptor 4 (Homo sapiens) (UniProt P32245). In words: Displacement of [125I]NDP-alpha-MSH from human recombinant MC4 receptor expressed in CHO cells at 10^-5 M. The format is cell-based. In a few lines: as §1
Melanocortin receptor 4 (Homo sapiens), sequence (P32245 whole entry): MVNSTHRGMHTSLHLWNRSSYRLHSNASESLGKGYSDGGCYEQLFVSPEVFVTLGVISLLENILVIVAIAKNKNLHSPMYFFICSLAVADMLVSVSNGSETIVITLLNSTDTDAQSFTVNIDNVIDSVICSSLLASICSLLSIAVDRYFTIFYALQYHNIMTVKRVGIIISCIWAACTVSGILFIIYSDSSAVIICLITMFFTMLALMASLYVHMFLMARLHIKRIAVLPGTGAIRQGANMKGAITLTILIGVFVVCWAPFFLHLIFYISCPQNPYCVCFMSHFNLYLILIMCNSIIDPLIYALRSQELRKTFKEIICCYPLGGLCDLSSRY
The target in data set [5] is Muscarinic acetylcholine receptor M3 (Homo sapiens) (UniProt P20309). In words: Displacement of [3H]4-DAMP from human recombinant muscarinic M3 receptor expressed in CHO cells at 10^-5 M. The class given is cell-based. An outline of the steps: as §1
Muscarinic acetylcholine receptor M3 (Homo sapiens), sequence (P20309 whole entry, looked up): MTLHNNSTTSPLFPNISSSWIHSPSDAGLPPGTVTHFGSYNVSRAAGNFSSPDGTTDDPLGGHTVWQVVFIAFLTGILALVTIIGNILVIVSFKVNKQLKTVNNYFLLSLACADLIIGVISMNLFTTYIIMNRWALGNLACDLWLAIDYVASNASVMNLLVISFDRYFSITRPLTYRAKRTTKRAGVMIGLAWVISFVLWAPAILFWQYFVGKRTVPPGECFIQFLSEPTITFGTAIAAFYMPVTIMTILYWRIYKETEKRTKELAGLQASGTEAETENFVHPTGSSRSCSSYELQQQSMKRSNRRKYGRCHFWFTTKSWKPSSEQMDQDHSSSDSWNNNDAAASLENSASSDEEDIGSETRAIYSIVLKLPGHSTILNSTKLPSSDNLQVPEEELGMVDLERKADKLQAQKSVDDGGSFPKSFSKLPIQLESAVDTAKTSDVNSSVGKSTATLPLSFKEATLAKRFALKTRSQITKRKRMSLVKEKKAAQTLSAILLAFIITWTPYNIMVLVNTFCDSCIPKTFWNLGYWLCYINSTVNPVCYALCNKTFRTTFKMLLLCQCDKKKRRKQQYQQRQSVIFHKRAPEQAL
For data set [6], the system named is Rattus norvegicus. The data set can be described thus: Anticonvulsant activity in pilocarpine-induced status epilepticus Sprague-Dawley rat model at 100 mg/kg, ip after 4 hrs during post stage 3 seizure. The format is functional, organism-based. An outline of the steps:
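Rats given pilocarpine 50 mg/kg ip and observed to first convulsive seizure (Racine stage 3–5, time zero); test drug then given ip in 0.5% methylcellulose. Efficacy = halting further stage 3–5 convulsive seizures; scored protected/tested, time after first stage 3 seizure.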

For data set [7], the species on record is Rattus norvegicus. The data set can be described thus: Displacement of [3H]alpha,beta-MeATP from rat urinary bladder P2X receptor at 10^-5 M. In a few lines:
as §2

Data set [8] relates to Mus musculus. In words: Anticonvulsant activity in mouse assessed as protection against maximal electric shock-induced seizures at 10 mg/kg, ip measured after 0.5 hrs. The format is functional, organism-based. In a few lines:
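Mice dosed ip with suspension in 0.5% methylcellulose; maximal electroshock applied at the listed time after dosing. Protection = abolition of hindlimb tonic extension component of seizure; reported as animals protected/animals tested.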

The test system of data set [9] is Rattus norvegicus. In words: Anticonvulsant activity in rat assessed as protection against maximal electric shock-induced seizures at 30 mg/kg, ip measured after 0.5 hrs. The class given is functional, organism-based. An outline of the steps: (§3)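 Rats dosed ip or orally as 0.5% methylcellulose suspension; maximal electroshock at listed time. Protection = abolition of hindlimb tonic extension; 4 rats per group, scored protected/tested.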

The subject of data set [10] is Rattus norvegicus. In words: Anticonvulsant activity in rat assessed as protection against maximal electric shock-induced seizures at 30 mg/kg, po measured after 4 hrs. The format is functional, organism-based. An outline of the steps:
as §3

Data set [11] concerns Rattus norvegicus. In words: Anticonvulsant activity in rat assessed as protection against maximal electric shock-induced seizures at 30 mg/kg, ip measured after 4 hrs. The format is functional, organism-based. In a few lines:
as §3

Data set [12] in a line: Ratio of drug level in brain to plasma in CD1 mouse at 12.92 mg/kg, ip administered as single dose measured after 5 mins by LC/ESI-MS/MS analysis. The class given is ADME, organism-based. Conditions: brain and plasma, read-out: BPR.
A short description of data set [13]: Retention time of the compound in mouse liver microsomes at 20 uM preincubated for 15 mins followed by addition of NADPH-regenerating system measured after 5 to 90 mins by […] analysis. The format is ADME. In a few lines: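 Mouse liver microsomes (0.4 mg/mL) with test compound (20 µM) in 100 mM potassium phosphate, pH 7.4, were preincubated 15 min at 37 °C. An NADPH-regenerating system was then added and incubation ran 5–90 min at 37 °C. Levallorphan (20 µM) served as internal standard, and reactions were quenched with perchloric acid. The supernatant was analysed by UPLC/MS. Duplicate incubations.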

A short description of data set [14]: Absolute bioavailability in CD1 mouse plasma at 12.92 mg/kg, ig measured up to 240 mins by LC/ESI-MS/MS analysis. The class given is ADME, organism-based. Conditions: po.
Data set [15] is described as follows: Ratio of drug level in brain to plasma in CD1 mouse at 12.92 mg/kg, ip administered as single dose measured after 15 mins by LC/ESI-MS/MS analysis. The format is ADME, organism-based. Particulars: brain and plasma, read-out: BPR.
Data set [16] can be described thus: Cmax in CD1 mouse brain at 12.92 mg/kg, ig measured up to 240 mins by LC/ESI-MS/MS analysis. The class given is ADME, organism-based. On the set-up: dose 12.92 mg/kg, route […]. Conditions: po.
Data set [17] is described as follows: Neurotoxicity in ip dosed mouse after […] by rotarod test. Particulars: in vivo. The class given is toxicity, organism-based.
Data set [18] in a line: AUC (0 to infinity) in CD1 mouse brain at 1 mg/kg, iv measured up to 240 mins by LC/ESI-MS/MS analysis. The format is ADME, organism-based. On the set-up: dose 1 mg/kg, route intravenous, time infinity.
Data set [19] relates to Mus musculus. In words: Anticonvulsant activity in ip dosed mouse assessed as protection against maximal electric shock-induced seizures measured after […]. The format is functional.
For data set [20], the system named is Vibrio harveyi. In words: Antimutagenic activity against Vibrio harveyi BB7M assessed as inhibition of NQNO-induced mutagenicity after 48 hrs. The class given is functional. An outline of the steps:
(§4)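 V. harveyi cultures grown exponentially to A600 0.1 at 30 °C, exposed to test compound for 15 min, then to NQNO, and grown on to A600 0.3–0.4. 5 × 10⁶ cells plated on BOSS agar with neomycin (100, final). Neomycin-resistant colonies counted after 48 h at 30 °C. Result given as % inhibition of NQNO mutagenicity; three independent repeats.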

Data set [21] deals with Mus musculus. The data set can be described thus: Neurotoxicity in mouse at 30 mg/kg, ip after 0.5 hrs by rotarod test. The class given is toxicity, organism-based. Conditions: in vivo. In a few lines: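 Mice were dosed ip with compound suspended in 0.5% methylcellulose. Rotarod: a 1 in. knurled rod turning at 6 rpm. Neurotoxicity was scored as failure to stay on the rod for at least 1 min in each of three trials. Results are given as the number of animals affected out of the number tested.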

The nature of data set [22]: Tmax in CD1 mouse brain at 12.92 mg/kg, ip measured up to 240 mins by LC/ESI-MS/MS analysis. The class given is ADME, organism-based.
The test system of data set [23] is Vibrio harveyi. The data set can be described thus: Mutagenicity in Vibrio harveyi BB7 assessed as number of colonies after 48 hrs (reference value: 13 to 14 no_unit). Conditions: in vivo. The format is ADME, organism-based. An outline of the steps: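 Vibrio harveyi mutagenicity test: test compound was added to exponentially growing cultures (A600 = 0.1, 30 °C) and grown to OD600 0.3–0.4. Then 5 × 10^6 cells were plated on BOSS agar with neomycin (final 100 µg/mL) and incubated 48 h at 30 °C. Neomycin-resistant colonies were counted. Triplicate; controls were water, DMSO and NQNO 40 ng/mL.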

Data set [24] relates to Vibrio harveyi. In words: Antimutagenic activity against Vibrio harveyi BB7 assessed as inhibition of NQNO-induced mutagenicity after 48 hrs. The format is functional. An outline of the steps: as §4
Data set [25] is described as follows: MRT in CD1 mouse plasma at 12.92 mg/kg, ip measured up to 240 mins by LC/ESI-MS/MS analysis. The format is ADME, organism-based.
Data set [26] relates to Mus musculus. The data set can be described thus: AUMC (0 to infinity) in CD1 mouse plasma at 12.92 mg/kg, ig measured up to 240 mins by LC/ESI-MS/MS analysis. The format is ADME, organism-based. Conditions: in vivo, po, 4 h.
Data set [27] deals with Mus musculus. The data set can be described thus: Cmax in CD1 mouse plasma at 12.92 mg/kg, ig measured up to 240 mins by LC/ESI-MS/MS analysis. Particulars: in vivo, po, 4 h. On the set-up: dose 12.92 mg/kg, route […]. The class given is ADME, organism-based.
Data set [28] is described as follows: MRT in CD1 mouse brain at 12.92 mg/kg, ip measured up to 240 mins by LC/ESI-MS/MS analysis. The format is ADME, organism-based.

5-hydroxytryptamine receptor 1A (Homo sapiens), sequence (P08908 whole entry): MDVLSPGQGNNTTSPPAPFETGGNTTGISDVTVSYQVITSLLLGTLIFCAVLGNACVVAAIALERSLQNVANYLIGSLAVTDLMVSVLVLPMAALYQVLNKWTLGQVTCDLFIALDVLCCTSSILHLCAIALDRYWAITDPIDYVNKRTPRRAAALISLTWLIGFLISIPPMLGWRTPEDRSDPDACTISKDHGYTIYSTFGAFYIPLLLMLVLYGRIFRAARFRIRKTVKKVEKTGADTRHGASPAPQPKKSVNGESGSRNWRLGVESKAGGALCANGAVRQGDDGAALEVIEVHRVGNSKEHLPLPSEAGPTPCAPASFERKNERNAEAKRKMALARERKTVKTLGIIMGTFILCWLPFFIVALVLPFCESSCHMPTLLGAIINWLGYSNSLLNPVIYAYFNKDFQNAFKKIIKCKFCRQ
5-hydroxytryptamine receptor 2C (Homo sapiens), sequence (P28335 whole entry): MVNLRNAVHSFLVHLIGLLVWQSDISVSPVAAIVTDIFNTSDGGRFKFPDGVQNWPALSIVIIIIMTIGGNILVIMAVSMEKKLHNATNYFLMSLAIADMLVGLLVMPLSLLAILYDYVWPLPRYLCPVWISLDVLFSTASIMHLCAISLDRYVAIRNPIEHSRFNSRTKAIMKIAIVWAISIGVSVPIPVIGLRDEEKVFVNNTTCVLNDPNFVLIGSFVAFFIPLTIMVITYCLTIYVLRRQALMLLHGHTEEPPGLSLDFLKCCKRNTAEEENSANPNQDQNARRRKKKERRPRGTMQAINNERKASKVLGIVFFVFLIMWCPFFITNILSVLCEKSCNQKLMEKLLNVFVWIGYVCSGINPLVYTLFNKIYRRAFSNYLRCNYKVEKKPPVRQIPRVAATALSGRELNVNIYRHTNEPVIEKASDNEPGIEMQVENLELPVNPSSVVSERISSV

With `Cc1cccc(C)c1OCCOCCN[C@H](C)CO`, the inhibition in data set [1] was found to be 70.6%; in data set [2], 34.7%; in data set [3] it was 2.2%; in data set [4], 5.3%; in data set [5], 8.5%; in data set [7], 3.5%. In addition, in data set [6], the result was inactive.

With `Cc1cccc(C)c1OCCOCCN[C@@H](C)CO`, the inhibition in [1] was 63.9%; in data set [2] it was 47.4%; in data set [3] it was 41.2%; in data set [4], 9%; in [5] it was 4.4%; in data set [7] it was 4.8%. The result in [8], in [10] and in [11] was inactive. Besides, the result in [9] was Active.

As for `Cc1cccc(C)c1OCCOCCN[C@H](C)CO.Cl`, in [12], the Kp at 5 min was determined as 1.13. This compound also came in with a Retention_time in data set [13] of 3.81 min. This compound also yielded a bioavailability in data set [14] of 2.98%. Also, the Kp at […] in data set [15] came to 2.55. Besides, the Cmax in data set [16] stood at 1640 ng/mL; in [27], 950 ng/mL. In addition, in data set [17], the TD50 at […] is 33.3 mg/kg. The compound further came in with an AUC(0-inf) in data set [18] of 5150 ng·h/mL. The ED50 in data set [19] turned out to be 12.9 mg/kg. The “inhibition (INH)” value in data set [20] was 69%; in data set [24], 75%. The Activity result in data set [21] is reported as “Non-toxic”; in [23] it was 20. Moreover, in data set [22], the Tmax is 0.25 h. For the same compound, the figures for the MRT in [25] and in [28] were 1.42 h and 1.38 h, respectively. This compound yielded an AUMC in data set [26] of 266 ng·h²/mL.

The record behind these values is ChEMBL document CHEMBL3774372, “Design, physico-chemical properties and biological evaluation of some new N-[(phenoxy)alkyl]- and N-{2-[2-(phenoxy)ethoxy]ethyl}aminoalkanols as anticonvulsant agents” (Bioorg Med Chem, 2016).
